Screening results (PubChem BioAssay)
This is a sample that favours compounds with a hit; in the whole collection about 0.88% have one here.
PKA-R1A act: activates the PKA-R1A holoenzyme complex; P00514+P68181; PKA-R1A dissociation, Cy5-IP20 fluorescence polarization; scaled: DMSO 0%, 113 µM cGMP 100%; activation, % at 11.4 µM; hit rate 0.083% among 340,000; AID 504707;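 active = percent activation above the mean of all tested compounds plus 3 SD, cut at about 19% in these data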;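 note: higher means more PKAc released from R1A so a rise in polarization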
CCR6 antagonist: blocks CCL20-driven beta-arrestin recruitment at human CCR6; P51684; CHO-K1 CCR6 PathHunter beta-arrestin, luminescence, CCL20-stimulated; inhibition, % at 20 µM; hit rate 0.49% among 340,000; AID 493098;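 active = compounds whose inhibition of the agonist-driven luminescence signal at 20 µM reaches about 50%, limit read from the data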;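 note: cells stimulated with CCL20 at 14 nM final; plate controls were DMSO with CCL20 for no effect and DMSO without agonist for full effect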
Target sequence (P51684 whole entry, looked up): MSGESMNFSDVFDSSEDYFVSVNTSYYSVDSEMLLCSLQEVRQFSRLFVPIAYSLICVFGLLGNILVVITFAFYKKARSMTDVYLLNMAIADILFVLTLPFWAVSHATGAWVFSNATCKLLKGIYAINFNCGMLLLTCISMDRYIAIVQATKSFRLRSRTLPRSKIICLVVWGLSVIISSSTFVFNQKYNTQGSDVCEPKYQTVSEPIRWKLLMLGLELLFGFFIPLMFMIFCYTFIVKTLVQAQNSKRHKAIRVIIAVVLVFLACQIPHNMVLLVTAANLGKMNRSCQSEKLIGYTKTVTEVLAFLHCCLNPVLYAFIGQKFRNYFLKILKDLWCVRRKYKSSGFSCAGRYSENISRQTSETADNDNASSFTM
PKA-R2B act: activators of human PKA-R2B complex | PKA-R2B holoenzyme dissociation, Cy5-IP20 fluorescence polarization; R2B truncated from residue 108, S112A mutant; 0% DMSO only, 100% 113 µM cGMP | activation, % at 11.4 µM | hit rate 0.079% among 340,000 | AID 504700;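 active = activation above a cutoff set at the mean over all compounds plus 3 SD, cut at about 18% in these data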;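 note: higher means more holoenzyme dissociation and a rise in polarization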
APJ antagonist: antagonists of human APJ apelin receptor; inhibition, % at 20 µM; hit rate 0.32% among 330,000; P35414; AID 2521; CHO-K1 APJ beta-arrestin complementation, luminescence;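 active = inhibition above about 40% at 20 µM, limit read from the data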;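 note: cells challenged with 10 nM apelin-13 agonist together with compound; plate controls were apelin-13 plus DMSO wells for no effect and DMSO wells lacking apelin-13 for full effect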
CXCR6 block: inhibitors of human CXCR6 receptor; O00574; CHO-K1 PathHunter CXCR6 beta-arrestin, luminescence; inhibition, % at 20 µM; hit rate 0.36% among 360,000; in the data active = inhibition above about 34%, passing the limit was not always enough;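 note: antagonist mode with CXCL16 agonist at 10 nM final; 0% = 10 nM CXCL16 with DMSO and 100% = unstimulated wells without agonist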
APJ ag: agonists of human APJ apelin receptor; CHO-K1 APJ PathHunter beta-arrestin, luminescence; 0% DMSO wells, 100% apelin; activation, % at 20 µM; hit rate 0.11% among 330,000; AID 2520;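 active = activation more than six SD over the plate average, tested at 20 µM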;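 note: 0% = DMSO alone and 100% = apelin-13 at 10 nM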
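Assay system: engineered CHO-K1 APJ arrestin reporter cells; Amount: 1000 CHO-K1 reporter cells seeded per well; Dosing: one dose, 20 µM compound, 1% DMSO; Times: compound stimulation 90 min at 25 °C, detection 60 min; Measured by: luminescent beta-gal fragment complementation, chemiluminescent substrate; Read-out: APJ–arrestin association signal; Controls: DMSO vs Apelin-13 10 nM.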
R2B FP artifact: fluorescence polarization artifact in PKA-R2B activator counter-screen | hit rate 6% among 270 | activation, % at 11.4 µM | shares compounds with PKA-R2B act | FP artifact counterscreen; in the data active = activation above about 20%;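 note: Cy5 labelled IP20 peptide probe with compound but no PKA protein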
PKA-R2B act conf: confirmation of human PKA-R2B complex activators. fluorescence polarization, activation. activation, % at 11.4 µM. hit rate 9% among 270. shares compounds with PKA-R2B act; in the data active = activation above about 19%
* hit, by the source's call; i = inactive; x = no result given; + = active, no number.

SMILES	PKA-R1A act	CCR6 antagonist	PKA-R2B act	APJ antagonist	CXCR6 block	APJ ag	R2B FP artifact	PKA-R2B act conf
COc1ccc(NC(=O)NNC(=O)COc2ccc([N+](=O)[O-])c(C)c2)cc1OC	1	-2	3	21	-4	-2	x	x
Cc1cc(Nc2nc3ccccc3[nH]c2=O)n(-c2ccccc2)n1	0	-11	-11	-22	-4	3	x	x
Cc1cnc(NC(=O)CC2OC(=O)c3ccccc32)s1 (stereo not given)	-4	-2	19*	6	2	1	3	1
CCOc1ccc(NC(=O)C2CCC(CNc3c(N4CCC(C)CC4)c(=O)c3=O)CC2)cc1 (stereo not given)	-6	7	-4	-12	-10	-4	x	x
Nc1[nH]c(C(=O)c2ccccc2)c(-c2ccc(Cl)cc2)c1C(=O)NCCc1c[nH]c2ccccc12	x	x	x	x	3	x	x	x
O=S(=O)(O)c1cccc2c(N=Nc3ccc(O)c4ncccc34)cccc12	0	x	21*	x	37*	x	-2	12
COc1ccc(-c2noc(CN(C(=O)c3ccc4c(c3)OCO4)C(C)C)n2)cc1OC	9	4	19*	13	-5	5	-1	-5
CCOC(=O)C1C(=O)NC(c2ccccc2)=NC1c1cccc(Br)c1 (stereo not given)	-15	12	-5	-5	2	-2	x	x
CCN(CC)c1ccc(NC(=O)Cn2c(C(C)NC(=O)c3ccccc3)nc3ccccc32)cc1 (stereo not given)	1	6	19*	x	-4	x	-3	-3
CN(CCOc1ccccc1)CC(=O)Nc1ccc(Cl)cc1[N+](=O)[O-]	-2	5	21*	-7	-6	-4	-2	-3
Cc1nc2scc(C)n2c(=O)c1S(=O)(=O)Nc1ccc(F)cc1	12	10	22*	23	2	0	4	2
COc1cccc2sc(N3CCN(C(=O)c4ccc([N+](=O)[O-])o4)CC3)nc12	3	-13	-6	-143	-27	30	x	x
CCN(CC)S(=O)(=O)c1cccc(C(=O)NC(Cc2c[nH]c3ccccc23)c2nnc3n2CCC3)c1 (stereo not given)	-1	9	-12	1	1	-1	x	x
Cc1ccc(N=Cc2c(O)[nH]c3ccccc23)c([N+](=O)[O-])c1	3	15	19*	8	12	-3	3	1
COc1ccc(OC)c(-c2cc(-c3cccnc3)nc(N)c2C#N)c1	0	4	19*	-6	-2	-1	0	1
COc1ccc(/C=N/NC2=NS(=O)(=O)c3ccccc32)cc1	4	12	23*	-2	1	-3	2	3
CCc1nc2ccc(C(=O)N3CCN(c4ccccc4F)CC3)cc2nc1CC	-11	17	-6	-3	0	1	x	x
CN1C2CCC1CC(NC(=O)c1cc(S(=O)(=O)N(C)C)c(Cl)cc1Cl)C2 (stereo not given)	5	-1	19*	16	3	-1	2	1
CN1CCN(C(=O)/C(=C/c2ccc(N(C)C)cc2)NC(=O)c2ccccc2)CC1	-9	-2	20*	2	-4	-1	6	4
CCN(CC)c1ccc(-n2c(C)c(C(C)=O)c(C(C)=O)c2C)cc1	-10	1	19*	-11	3	-2	0	2
Cc1oc2c(c1C(=O)O)C(=O)c1ccccc1C2=O	-2	-20	5	-170	-18	1	x	x
O=C(O)c1sccc1SCc1ccc(Cl)cc1Cl	10	-6	23*	14	-2	-6	2	15
O=C(COn1nnc2ccc(C(F)(F)F)cc21)Nc1c(Cl)cccc1Cl	4	15	8	7	4	-8	x	x
Cc1[nH]nc(SCC(=O)Nc2cccc(O)c2)c1[N+](=O)[O-]	-9	14	19*	11	2	-3	2	5
O=C1CNC(=S)N1c1nc(-c2ccccc2)cs1	0	30	4	3	19	-4	x	x
SMILES	PKA-R1A act	CCR6 antagonist	PKA-R2B act	APJ antagonist	CXCR6 block	APJ ag	R2B FP artifact	PKA-R2B act conf
COc1cc(-c2c(C(=O)c3ccccc3)[nH]c(N)c2C(N)=O)ccc1F	x	x	x	x	-2	x	x	x
O=C(OCC(=O)N1CCN(C(=O)c2ccco2)CC1)c1cc(F)c(F)cc1Cl	-5	2	4	-9	10	-2	x	x
CC(=O)c1ccc(OC2(C)CCN(Cc3cc4ccccc4[nH]3)C2)cc1 (stereo not given)	x	x	x	x	0	x	x	x
CCCc1cc(NC(=O)CCl)n(-c2ccccc2)n1	0	18	20*	6	0	-2	0	-3
O=C(c1ccc(Cl)cc1)[C@@H]1[C@@H]2C(=O)N(c3ccccc3)C(=O)[C@@H]2C2c3ccccc3C=NN21 (stereo not given in full)	-1	15	26*	9	1	-2	4	0
CCN(CC)CC(=O)c1c(N)n(Cc2ccccc2)c(=O)n(C)c1=O	-5	1	8	-5	-8	-3	x	x
COC(=O)c1ccc(N2CCN(S(=O)(=O)c3c(C)cc(C)cc3C)CC2)c([N+](=O)[O-])c1	-14	10	18*	4	0	-1	-5	-5
COc1ccc(OC)c(C(=O)c2coc3ccc(OC(C)=O)cc23)c1	3	21	21*	14	2	-1	3	0
Nc1nc(Oc2ccc(F)cc2)c(Br)c(=O)[nH]1	-3	2	3	16	2	0	x	x
CCOC(=O)Cc1ccc(Nc2nc3cc(-c4sccc4C)sc3c(=O)n2C)cc1	x	x	x	x	-6	x	x	x
Cc1nc(CCNC(=O)CC2C(=O)NCCN2Cc2ccoc2)nc2c1CCCC2 (stereo not given)	4	8	23*	12	-6	-2	3	3
O=C1/C(=C\c2ccc(O)c(O)c2)C(c2ccccc2)=NN1c1ccccc1	-1	39	1	x	16	x	x	x
N#C/C(=N\Nc1ccc(Cl)cc1)C(=O)c1ccccc1	-1	20	1	17	10	3	x	x
COc1ccc(OC)c(N=C2C(=O)Nc3ccccc32)c1	7	24	-3	4	-2	-3	x	x
Cc1ccc(C)c(OCC(=O)N(C)CC(=O)Nc2ccc(Cl)c(C(F)(F)F)c2)c1	-12	-4	-12	19	2	-3	x	x
